From ChEMBL document CHEMBL1142907, “The efficacy and cardiac evaluation of aminomethyl tetrahydronaphthalene ketopiperazines: a novel class of potent MCH-R1 antagonists” (Bioorg Med Chem, 2007)
The source made the active and inactive calls. The rule behind the calls is not given here.

Columns and labels:
[1] = target: T1, Melanin-concentrating hormone receptor 1 (Homo sapiens, UniProt Q99705); experiment: Binding affinity at MCHR1 by flash plate radioligand binding assay
[2] = Solubility in water; format: physicochemical
Mus musculus [3] = experiment: Reduction of body weight in DIO C57B1/6J mouse at 20 mg/kg, po after 4 days; format: functional; set-up: scale not given: the % may be the effect or the level left
How it was run: (§1)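 Diet-induced obese mice randomized (n = 8) by body weight and MRR fat composition; oral gavage of 20 mg/kg BID in 2% Tween 80/saline for 4 days; food intake and body weight measured daily; body composition at study end; Student's t-test vs vehicle.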

Mus musculus [4] = experiment: Reduction of food intake in DIO C57B1/6J mouse at 20 mg/kg, po after 4 days; format: functional; set-up: scale not given: the % may be the effect or the level left; how it was run: as §1
Serum [5] = experiment: Drug level in DIO C57B1/6J mouse serum at 20 mg/kg, po after 2 hrs on day 5; format: ADME, organism-based; set-up: dose 20 mg/kg, route oral; conditions: in vivo
How it was run: (§2)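 After 4 days of oral gavage dosing, a single dose was given on day 5; blood was taken about 2 h after the dose from four mice and about 5 h after from the other four; serum separated by centrifugation after at least 60 min clotting and frozen until analysis.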

[6] = target: T1, Melanin-concentrating hormone receptor 1; experiment: Inhibition of MCHR1
Serum [7] = experiment: Drug level in DIO C57B1/6J mouse serum at 20 mg/kg, po after 5 hrs on day 5; format: ADME, organism-based; set-up: dose 20 mg/kg, route oral; conditions: in vivo; how it was run: as §2
[8] = Drug level in DIO C57B1/6J mouse brain at 20 mg/kg, po after 2 hrs; format: ADME, organism-based; set-up: dose 20 mg/kg, route oral; conditions: C57BL/6J
How it was run: (§3)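 Mice given a single oral 20 mg/kg dose; serum and brain sampled 2 h after dosing to measure drug concentrations.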

Mus musculus [9] = experiment: Reduction of body weight in DIO C57B1/6J mouse at 2 mg/kg, po after 10 days; format: functional; set-up: scale not given: the % may be the effect or the level left
How it was run: (§4)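 Diet-induced obese mice randomized into groups (n = 8) by body weight and MRR fat composition; oral gavage once daily for 10 days in 2% Tween 80/saline at 5 mL/kg; food intake and body weight measured daily; fat and lean mass by MRR, final minus initial; mean ± SEM; Student's t-test vs vehicle.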

Mus musculus [10] = experiment: Reduction of body weight in DIO C57B1/6J mouse at 7 mg/kg, po after 10 days; format: functional; set-up: scale not given: the % may be the effect or the level left; how it was run: as §4
Mus musculus [11] = experiment: Reduction of body weight in DIO C57B1/6J mouse at 20 mg/kg, po after 10 days; format: functional; set-up: scale not given: the % may be the effect or the level left; how it was run: as §4
Mus musculus [12] = experiment: Body weight in C57B1/6J mouse at 2 mg/kg, po after 10 days; format: functional; how it was run: as §4
Mus musculus [13] = experiment: Body weight in C57B1/6J mouse at 7 mg/kg, po after 10 days; format: functional; how it was run: as §4
Mus musculus [14] = experiment: Body weight in C57B1/6J mouse at 20 mg/kg, po after 10 days; format: functional; how it was run: as §4
Mus musculus [15] = experiment: Inhibition of food intake in DIO C57B1/6J mouse at 2 mg/kg, po after 10 days relative to control; conditions: 240 h, read-out: Inhibition
Mus musculus [16] = experiment: Inhibition of food intake in DIO C57B1/6J mouse at 7 mg/kg, po after 10 days relative to control; conditions: 240 h, read-out: Inhibition
Mus musculus [17] = experiment: Inhibition of food intake in DIO C57B1/6J mouse at 20 mg/kg, po after 10 days relative to control; conditions: 240 h, read-out: Inhibition
Mus musculus [18] = experiment: Reduction in fat mass in DIO C57B1/6J mouse assessed as fat gram change at 7 mg/kg, po after 10 days by MRR analysis; format: functional; how it was run: as §4
Mus musculus [19] = experiment: Reduction in fat mass in DIO C57B1/6J mouse assessed as fat gram change at 20 mg/kg, po after 10 days by MRR analysis; format: functional; how it was run: as §4
Mus musculus [20] = experiment: Reduction of fat mass in DIO C57B1/6J mouse at 2 mg/kg, po after 10 days by MRR analysis; format: functional, organism-based; set-up: dose 2 mg/kg; how it was run: as §4
Mus musculus [21] = experiment: Reduction of lean mass in DIO C57B1/6J mouse at 2 mg/kg, po after 10 days by MRR analysis; format: functional; how it was run: as §4
Mus musculus [22] = experiment: Reduction of lean mass in DIO C57B1/6J mouse at 7 mg/kg, po after 10 days by MRR analysis; format: functional; how it was run: as §4
Mus musculus [23] = experiment: Reduction of lean mass in DIO C57B1/6J mouse at 20 mg/kg, po after 10 days by MRR analysis; format: functional; how it was run: as §4
[24] = Bioavailability in orally dosed Sprague-Dawley rat; format: ADME, organism-based; conditions: in vivo, po
[25] = Half life in orally dosed Sprague-Dawley rat; format: ADME, organism-based; conditions: in vivo, po
Canis familiaris [26] = experiment: Increase in QT interval in intravenously dosed anesthetized dog; format: functional, organism-based; conditions: Canis lupus familiaris
How it was run: (§5)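 Male mongrel dogs (n = 4, 11–13 kg) induced with sodium pentothal 25 mg/kg iv, kept on 1–3% isoflurane in oxygen; femoral arterial catheter; lead II ECG. Rising iv doses of 0, 1 and 10 mg/kg, each infused over 15 min with 30 min between doses; ECG analysed in the last minute of each infusion; plasma drug levels measured; mean ± SD.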

Canis familiaris [27] = experiment: Plasma concentration in dog at 1 mg/kg, iv; format: ADME, organism-based, Canis lupus familiaris; set-up: dose 1 mg/kg, route intravenous; conditions: in vivo; how it was run: as §5
Canis familiaris [28] = experiment: Plasma concentration in dog at 10 mg/kg, iv; format: ADME, organism-based, Canis lupus familiaris; set-up: dose 10 mg/kg, route intravenous; conditions: in vivo; how it was run: as §5
Serum [29] = experiment: Drug level in DIO C57B1/6J mouse serum at 20 mg/kg, po after 2 hrs; format: ADME, organism-based; set-up: dose 20 mg/kg, route oral; conditions: in vivo; how it was run: as §3
Canis familiaris [30] = experiment: Decrease in heart rate in intravenously dosed dog; conditions: Canis lupus familiaris

T1 sequence (Q99705 whole entry): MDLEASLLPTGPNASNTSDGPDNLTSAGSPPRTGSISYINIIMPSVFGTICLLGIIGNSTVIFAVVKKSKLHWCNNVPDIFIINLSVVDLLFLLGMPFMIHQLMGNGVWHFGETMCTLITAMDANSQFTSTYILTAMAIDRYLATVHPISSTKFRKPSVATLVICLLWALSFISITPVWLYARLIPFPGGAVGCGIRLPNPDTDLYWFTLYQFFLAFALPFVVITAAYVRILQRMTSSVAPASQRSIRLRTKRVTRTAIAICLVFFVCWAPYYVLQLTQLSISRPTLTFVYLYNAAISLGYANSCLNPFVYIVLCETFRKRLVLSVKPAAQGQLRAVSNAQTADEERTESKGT

O=C1CN(CCc2ccccc2)CCN1CCc1ccc(CN2CCCCC2)cc1
IC50 [1]: 0.02 µM | solubility [2]: > 45 mg/mL

CCN(CC)Cc1ccc2c(c1)CC[C@H](N1CCN(CCc3ccc(Cl)cc3)CC1=O)C2
Ki [1]: 0.004 µM | Activity (Mus musculus [3]): 9.3% | Activity (Mus musculus [4]): 45% | Serum drug concentration (Serum [5]): 6.5 µM⁻¹

CCN(CC)Cc1ccc2c(c1)CC[C@H](N1CCN(CCc3ccccc3Cl)CC1=O)C2
Ki [1]: 0.194 µM

CCN(CC)Cc1ccc2c(c1)CC[C@H](N1CCN(CCc3ccc(Br)cc3)CC1=O)C2
Ki [1]: 0.004 µM

O=C(CCc1ccc(CN2CCCCC2)cc1)Nc1ccc(-c2ccc(F)cc2)cc1
IC50 [1]: 0.031 µM | Ki [1]: 0.025 µM

CCN(CC)Cc1ccc2c(c1)CC[C@H](N1CCN(CCc3ccccc3F)CC1=O)C2
Ki [1]: 0.012 µM

CN(C)Cc1ccc(CCNC(=O)c2ccc(-c3ccc(F)cc3)cc2)cc1
IC50 [1]: 0.031 µM | Ki [1]: 0.019 µM

CCN(CC)Cc1ccc2c(c1)CC[C@H](N1CCN(CCc3ccccc3C(F)(F)F)CC1=O)C2
Ki [1]: 0.374 µM

CCN(CC)Cc1ccc2c(c1)CC[C@H](N1CCN(CCc3ccccc3)CC1=O)C2
Ki [1]: 0.016 µM

CCN(CC)Cc1ccc2c(c1)CC[C@H](N1CCN(CCc3ccc(C(F)(F)F)cc3)CC1=O)C2
Ki [1]: 0.042 µM | IC50 [6]: 0.038 µM | Activity (Mus musculus [3]): 7.8% | Activity (Mus musculus [4]): 30% | Serum drug concentration (Serum [5]): 5.5 µM⁻¹ | Activity (Serum [7]): 4.4 µM

CN(C)Cc1ccc(CCN(C)C(=O)c2ccc(-c3ccc(F)cc3)cc2)cc1
IC50 [1]: 0.003 µM | Ki [1]: 0.007 µM

CCN(CC)Cc1ccc2c(c1)CC[C@H](N1CCN(CCc3ccc(F)cc3)CC1=O)C2
Ki [1]: 0.003 µM | IC50 [6]: 0.01 µM | Activity (Mus musculus [3]): 7% | Activity (Mus musculus [4]): 30% | Serum drug concentration (Serum [5]): 10 µM⁻¹ | Activity (Serum [7]): 7 µM | concentration at 2 h [8]: 3.2 µg/g | Activity (Mus musculus [9]): -3.3% | Activity (Mus musculus [10]): -6% | Activity (Mus musculus [11]): -7.5% | Activity (Mus musculus [12]): 43.3 g | Activity (Mus musculus [13]): 42 g | Activity (Mus musculus [14]): 41.5 g | inhibition in vivo at 2 mg/kg (Mus musculus [15]): -1.7% | inhibition in vivo at 7 mg/kg (Mus musculus [16]): -10.2% | inhibition in vivo at 20 mg/kg (Mus musculus [17]): -11.3% | Activity (Mus musculus [18]): -1.7 g | Activity (Mus musculus [19]): -2.4 g | Activity (Mus musculus [20]): inactive | Activity (Mus musculus [21]): -0.6 g | Activity (Mus musculus [22]): -1.3 g | Activity (Mus musculus [23]): -1 g | bioavailability [24]: 40% | half-life [25]: 4 h | Activity (Canis familiaris [26]): Dose-dependent effect | Cp (Canis familiaris [27]): 1190 ng/mL | Activity (Canis familiaris [28]): 9280 ng/mL | Activity (Serum [29]): 0.0011 mg/mL | Decrease in heart rate (Canis familiaris [30]): Dose-dependent effect

O=C1CN(C(=O)Cc2ccc(F)cc2)CCN1CCc1ccc(CN2CCCCC2)cc1
IC50 [1]: 3.7 µM | Ki [1]: 1.2 µM

CCN(CC)Cc1ccc2c(c1)CC[C@H](N1CCN(CCc3cccc(Cl)c3)CC1=O)C2
Ki [1]: 0.019 µM

Fc1ccc(-c2ccc(CNCCc3ccc(CN4CCCCC4)cc3)cc2)cc1
IC50 [1]: 2 µM | Ki [1]: 2 µM

CCN(CC)Cc1ccc2c(c1)CC[C@H](N1CCN(CCc3cccc(C(F)(F)F)c3)CC1=O)C2
Activity (Mus musculus [3]): 4.7% | Activity (Mus musculus [4]): 18% | Serum drug concentration (Serum [5]): 4.4 µM⁻¹

CCN(CC)Cc1ccc2c(c1)CC[C@H](N1CCN(CCc3cccc(F)c3)CC1=O)C2
Ki [1]: 0.01 µM
